From PubChem BioAssay
The list is not random: actives were taken first. Their share in the collection is about 3.9%.
STAT1 inh – STAT1 signaling inhibitors, primary screen, cell-based, HTS, luciferase reporter; inhibition, % at 5.5 µM; NIH 3T3 STAT1-luciferase reporter, IFN-gamma, luminescence; actives 0.35% (n = 200,000);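 active = inhibition above a set limit, the mean inhibition across all tested compounds plus 3 SD, cut at about 34% in these data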;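 also: 0% = IFN-gamma with DMSO and 100% = IFN-gamma with 300 µM nifuroxazide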
STAT1 act – STAT1 signaling activators, primary screen, cell-based, HTS, luciferase reporter; NIH 3T3 STAT1-luciferase reporter, IFN-gamma, luminescence; 100% = IFN-gamma alone, no compound; activation (% of control), % at 5.5 µM; actives 2.6% (n = 200,000); AID 932, 2007;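 active = activation above the screen-wide mean activation plus 3 SD, cut at about 130% in these data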;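 also: raw ratio to IFN-gamma control signal so 100% means no change and 0% no light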
APP 5'UTR act – activators of APP 5'UTR luciferase reporter, primary screen, SH-SY5Y cells; SH-SY5Y APP 5'UTR luciferase reporter, luminescence; zero percent = DMSO vehicle wells; activation, % at 2 µM; actives 1% (n = 190,000); AID 1276, 2008;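 active = activation above a set limit, based on mean plus 3 SD of controls, cut at about 140% in these data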
NF-kB neuron act – activators of NF-kB expression in neurons, primary screen, cell-based, HTS. actives 1.6% (n = 190,000). human neuronal cells, NF-kB reporter expression; active compounds read high. fold change at 12.5 µM. AID 1239, 2008; in the data active = fold change above about 3.3
STAT3 act – IL-6 driven STAT3 reporter potentiators, primary screen, U3A cells, luciferase, luminescence, MLSCN library. IL-6 STAT3-luciferase reporter; 100% = signal with IL-6 EC80 alone. actives 0.91% (n = 190,000). AID 871, 2007. activation (% of control), % at 5.6 µM;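 active = activation above the screen-wide mean of compound activation plus 3 SD, cut at about 130% in these data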;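 also: 0% = background luminescence of wells with medium and substrate only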
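System – human U3A cells carrying STAT3-luciferase construct · Probe or stimulus – Interleukin-6, 33 ng/mL · Schedule – compound 1 h, then IL-6 6 h at 37 °C · Signal – luminescence from STAT3-driven luciferase reporter · Evaluation – percent of IL-6-only median luminescence · Benchmarks – IL-6-only high control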
Pf gametocyte – late stage P. falciparum gametocyte viability inhibitors, primary screen, ATP luminescence, HTS; inhibition, % at 10.9 µM; actives 0.065% (n = 150,000); P. falciparum stage V gametocytes, 24 h;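 active = inhibition above the mean plus 3 SD of compounds within the control limits, set per campaign, cut at about 38% in these data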;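 also: 0% = DMSO wells and 100% = medium only without gametocytes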
STAT1 activ conf – STAT1 signaling activators, confirmation, cell-based, HTS, luciferase reporter. shares compounds with STAT1 act. NIH 3T3 STAT1-luciferase reporter, IFN-gamma potentiation, luminescence; 100% = IFN-gamma EC80 alone, no compound. activation (% of control), % at 5.7 µM. actives 97% (n = 1,200). AID 1262, 2008;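 active = activation above a set limit carried over from the earlier primary STAT1 screen, cut at about 140% in these data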;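 also: simple ratio to median IFN-gamma plus DMSO wells so 0% means no light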
NFkB act STAT1ct – NF-kB reporter activators, TNF-alpha stimulated, counter-screen for STAT1 activator project, cell-based, HEK293T, luciferase luminescence | actives 43% (n = 1,200) | activation (% of control), % at 5.7 µM | shares compounds with STAT1 act | 100% = TNF-alpha with vehicle only;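 active = activation above the mean of solvent-only control wells plus 3 SD, set per campaign, cut at about 130% in these data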;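 also: TNF-alpha given at a submaximal dose yielding about 80% of full reporter signal; values are well signal over median control so 100% means no change and 0% no light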
STAT3 act STAT1c – STAT3 reporter activation by STAT1 hits, confirmation, counter-screen for STAT1 activator project, U3A cells, luciferase, luminescence. actives 46% (n = 1,200). IL-6; cells lack STAT1; 100 = IL-6 alone, no compound effect. activation (% of control), % at 5.7 µM. AID 1316, 2008. shares compounds with STAT1 act;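 active = activation above the solvent-only control well mean plus 3 SD, set per plate batch, cut at about 110% in these data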;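 also: 0% = no luminescence and 100% = median IL-6 plus DMSO wells; higher means more STAT3 reporter activation so hits are non-selective activators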
Starred values were filed as active, the others as inactive; · = no result given.

SMILES	STAT1 inh	STAT1 act	APP 5'UTR act	NF-kB neuron act	STAT3 act	Pf gametocyte	STAT1 activ conf	NFkB act STAT1ct	STAT3 act STAT1c
Cc1cccc(Nc2nc3ccccc3s2)c1C	-84	174*	158*	9.2*	82	8	218*	151*	108
CNC(=O)c1sc(-c2ccccc2)nc1C	-11	110	19	1.6	93	·	·	·	·
O=C(/C=C/Nc1ccc(F)c(F)c1)c1cccs1	-76	169*	144*	9.8*	100	-13	229*	122	132*
CC1(C)CC(=O)C2=C(C1)OC1OC(=O)CC21C (stereo not given)	-5	104	1	1.1	101	1	·	·	·
CCc1nc(N2CCN(C(=S)NCCCOC)CC2)c2c3c(sc2n1)CCCC3	·	·	·	·	·	-22	·	·	·
O=C(NCCc1ccccc1)c1n[nH]c2ccccc12	-74	164*	88	3.4*	93	·	184*	130	104
C/C(=N\NC(=O)c1ccc([N+](=O)[O-])cc1Cl)c1ccccc1	-30	126	25	1.8	110	11	·	·	·
COc1ccccc1/C=N\N=C(\N)c1ccccn1	-70	162*	57	2.7	94	19	190*	124	108
CC(/C=C1\SC(=S)N(CCCC(=O)Nc2ccc(C(=O)O)cc2)C1=O)=C\c1ccccc1	-3	102	15	1.8	99	17	·	·	·
N#C/C(=C\c1ccc(N2CCOCC2)o1)C(=O)NC1CCCCC1	·	·	·	·	·	-12	·	·	·
COc1cccc2cc(-c3cn4ccc(C)cc4n3)c(=O)oc12	-76	169*	87	·	86	-7	218*	134*	105
O=C(Nc1ccc2c(c1)CCC2)c1cccs1	-61	157*	92	6.2*	92	2	198*	136*	104
c1cncc(-c2nc3cc4ccccc4cc3[nH]2)c1	-62	156*	154*	2.9	94	6	226*	126	103
Cc1nnc(NC(=O)c2csc3c2CCCC3)s1	15	84	21	1.3	91	14	·	·	·
COc1cc2cc(C(=O)N3CCN(Cc4ccc5c(c4)OCO5)CC3)c(=O)oc2cc1OC	·	·	·	·	·	-21	·	·	·
CC(=O)c1cccc(N/C=C\C(=O)c2ccc(C)cc2)c1	-90	180*	155*	6.7*	81	2	211*	111	96
COc1ccc(/C=C/C(=O)c2ccccc2)cc1Cn1nnc2ccccc21	-4	104	7	1.1	101	-31	·	·	·
COc1cccc(NC(=O)NCc2ccccc2Cl)c1	·	·	·	·	·	17	·	·	·
C=CCn1c(C)cc(C(=O)COC(=O)c2ccc(N)c([N+](=O)[O-])c2)c1C	-64	164*	211*	4.4*	106	-7	243*	132	112*
NNC(=O)c1ccc(CSc2cccc3cccnc23)cc1	-2	102	22	1.1	90	1	·	·	·
Brc1ccc(/C=N/Nc2ccc3ccccc3n2)cc1	-28	126	30	3.3	99	·	·	·	·
N#CC1=C2SC=C(c3ccc(Br)cc3)N2CCCC1=O	-64	157*	176*	6.8*	91	2	194*	147*	102
